In ChEMBL document CHEMBL1131636, “Conformationally constrained analogues of the muscarinic agonist 3-(4-(methylthio)-1,2,5-thiadiazol-3-yl)-1,2,5,6-tetrahydro-1-methylpyr idine. Synthesis, receptor affinity, and antinociceptive activity” (J Med Chem, 1998):

Tests used:
[1] = system: Mus musculus; assay: Compound was tested for its ability to induce salivation in mice upon subcutaneous administration; assay type: functional; settings: sc
Summary of the method: (§1)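 Mice dosed sc, scored just before the 30-min postdrug grid-shock test. Salivation or tremor rated 0–3 per animal. Scores multiplied by number of mice, summed per group (n = 10), and expressed as % of maximum sum (30). ED50 derived.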

[2] = target: T1, Muscarinic acetylcholine receptor M1 (Homo sapiens, UniProt P11229); assay: (§2) Compound was evaluated for its ability to displace [3H]N-methylscopolamine ([3H]NMS) binding to cloned CHO cell lines expressing Muscarinic acetylcholine receptor M1; assay type: cell-based
T1 sequence (P11229 whole entry): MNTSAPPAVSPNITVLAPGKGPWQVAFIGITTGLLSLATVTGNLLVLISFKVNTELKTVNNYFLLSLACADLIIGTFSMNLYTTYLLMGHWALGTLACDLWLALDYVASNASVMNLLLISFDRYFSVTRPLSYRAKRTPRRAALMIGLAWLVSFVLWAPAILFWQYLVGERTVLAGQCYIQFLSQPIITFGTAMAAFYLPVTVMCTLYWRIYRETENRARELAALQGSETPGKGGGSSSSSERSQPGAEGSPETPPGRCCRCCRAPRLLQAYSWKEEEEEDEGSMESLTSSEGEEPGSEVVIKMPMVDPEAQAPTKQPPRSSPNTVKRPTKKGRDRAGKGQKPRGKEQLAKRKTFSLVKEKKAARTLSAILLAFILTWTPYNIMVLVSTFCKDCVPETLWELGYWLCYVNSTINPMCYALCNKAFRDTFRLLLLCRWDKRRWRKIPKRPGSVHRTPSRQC

[3] = system: Mus musculus; assay: Compound was tested for its ability to induce tremors in mice subcutaneous administration; assay type: functional; settings: sc; summary of the method: as §1
[4] = system: Mus musculus; assay: In vivo antinociceptive activity was measured using mouse grid shock (MGS) assay in mice upon subcutaneous administration; assay type: functional; settings: sc
Summary of the method: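 Mice dosed sc by body weight, then shocked via stainless steel grid floor 30 min later. Vocalization detected acoustically. Percent increase in latency = (postdrug − predrug)/(cutoff − predrug) × 100 per animal, averaged per dose. Ten mice per dose and for controls. ED50 derived.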

[5] = target: Muscarinic acetylcholine receptor; assay: In vitro Binding affinity was measured on Muscarinic acetylcholine receptor on rat brain membranes using [3H]oxotremorine-M; design: species or system Membrane
Summary of the method: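 Rat brain homogenate washed by 40000g centrifugation and resuspended in Hepes pH 7.4. Incubated with 1.0 nM (final) [3H]Oxo-M for 30 min at 25 °C. […] Filtered on glass fiber, washed with ice-cold buffer, scintillation counted. IC50 from at least four concentrations in triplicate, Hill equation.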

[6] = target: T2, Muscarinic acetylcholine receptor M4 (Homo sapiens, UniProt P08173); assay: Compound was evaluated for its ability to displace [3H]- N-methyl-scopolamine ([3H]-NMS) binding to cloned CHO cell lines expressing Muscarinic acetylcholine receptor M4; assay type: cell-based
T2 sequence (P08173 whole entry): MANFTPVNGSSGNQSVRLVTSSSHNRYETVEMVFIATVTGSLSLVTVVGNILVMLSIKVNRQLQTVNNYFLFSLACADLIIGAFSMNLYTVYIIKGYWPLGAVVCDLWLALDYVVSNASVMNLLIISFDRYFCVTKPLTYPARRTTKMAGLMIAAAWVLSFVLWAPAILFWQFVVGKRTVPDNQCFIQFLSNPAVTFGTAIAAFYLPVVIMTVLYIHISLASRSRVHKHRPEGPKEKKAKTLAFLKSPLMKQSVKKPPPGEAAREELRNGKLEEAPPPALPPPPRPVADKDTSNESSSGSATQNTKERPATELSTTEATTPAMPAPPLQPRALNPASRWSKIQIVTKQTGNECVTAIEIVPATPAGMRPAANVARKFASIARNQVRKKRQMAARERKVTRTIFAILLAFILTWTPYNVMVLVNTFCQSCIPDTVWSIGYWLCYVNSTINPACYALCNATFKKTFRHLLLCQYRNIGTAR

[7] = target: Muscarinic acetylcholine receptor M3 (Homo sapiens, UniProt P20309); assay: Compound was evaluated for its ability to displace [3H]N-methylscopolamine ([3H]NMS) binding to cloned CHO cell lines expressing Muscarinic acetylcholine receptor M3; assay type: cell-based
[8] = target: T3, Muscarinic acetylcholine receptor M5 (Homo sapiens, UniProt P08912); assay: Compound was evaluated for its ability to displace [3H]- N-methyl-scopolamine ([3H]NMS) binding to cloned CHO cell lines expressing Muscarinic acetylcholine receptor M5; assay type: cell-based
T3 sequence (P08912 whole entry): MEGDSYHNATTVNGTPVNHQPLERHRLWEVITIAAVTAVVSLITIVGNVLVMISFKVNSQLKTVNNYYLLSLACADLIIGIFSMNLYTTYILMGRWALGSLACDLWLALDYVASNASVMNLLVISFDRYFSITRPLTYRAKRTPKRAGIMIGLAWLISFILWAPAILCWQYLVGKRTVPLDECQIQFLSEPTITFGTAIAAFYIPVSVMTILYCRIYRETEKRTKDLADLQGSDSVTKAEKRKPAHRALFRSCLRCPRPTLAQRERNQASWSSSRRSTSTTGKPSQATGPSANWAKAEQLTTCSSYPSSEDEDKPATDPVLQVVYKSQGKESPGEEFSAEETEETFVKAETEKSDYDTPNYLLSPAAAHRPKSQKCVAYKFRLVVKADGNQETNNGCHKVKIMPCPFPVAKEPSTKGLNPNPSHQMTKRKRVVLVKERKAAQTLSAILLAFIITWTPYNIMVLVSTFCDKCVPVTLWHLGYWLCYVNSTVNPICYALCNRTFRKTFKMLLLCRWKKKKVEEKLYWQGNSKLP

[9] = target: T4, Muscarinic acetylcholine receptor M2 (Homo sapiens, UniProt P08172); assay: Compound was evaluated for its ability to displace [3H]- N-methyl-scopolamine ([3H]NMS) binding to cloned CHO cell lines expressing Muscarinic acetylcholine receptor M2; assay type: cell-based
T4 sequence (P08172 whole entry): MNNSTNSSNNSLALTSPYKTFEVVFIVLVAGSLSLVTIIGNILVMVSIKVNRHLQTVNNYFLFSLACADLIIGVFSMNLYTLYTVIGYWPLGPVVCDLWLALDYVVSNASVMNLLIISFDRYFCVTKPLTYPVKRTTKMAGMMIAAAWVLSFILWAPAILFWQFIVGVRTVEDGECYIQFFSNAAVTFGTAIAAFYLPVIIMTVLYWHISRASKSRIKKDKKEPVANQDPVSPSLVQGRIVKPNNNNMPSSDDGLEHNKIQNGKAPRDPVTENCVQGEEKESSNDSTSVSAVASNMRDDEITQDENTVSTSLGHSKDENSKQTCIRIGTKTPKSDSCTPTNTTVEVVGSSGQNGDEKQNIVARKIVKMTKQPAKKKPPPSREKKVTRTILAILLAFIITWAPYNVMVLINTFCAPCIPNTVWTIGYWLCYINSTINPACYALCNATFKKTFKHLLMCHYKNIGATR

[10] = target: T1, Muscarinic acetylcholine receptor M1; assay: as §2; assay type: cell-based; remark: listed apart in the source
Summary of the method: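 Membranes from CHO cells expressing cloned m1 receptor, prepared in 20 mM sodium phosphate pH 7.4 (200g spin, then 40000g for 45 min at 4 °C; stored −80 °C). 23–45 μg protein incubated with [3H]NMS (5 nM as added) and test compound for 2 h. WGA-coated SPA beads added, counted after a further 2 h.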

[11] = target: Muscarinic acetylcholine receptor; assay: In vitro Binding affinity was measured against Muscarinic acetylcholine receptor on rat brain membranes using [3H]oxotremorine-M

Chain of Muscarinic acetylcholine receptor M3 (P20309 whole entry): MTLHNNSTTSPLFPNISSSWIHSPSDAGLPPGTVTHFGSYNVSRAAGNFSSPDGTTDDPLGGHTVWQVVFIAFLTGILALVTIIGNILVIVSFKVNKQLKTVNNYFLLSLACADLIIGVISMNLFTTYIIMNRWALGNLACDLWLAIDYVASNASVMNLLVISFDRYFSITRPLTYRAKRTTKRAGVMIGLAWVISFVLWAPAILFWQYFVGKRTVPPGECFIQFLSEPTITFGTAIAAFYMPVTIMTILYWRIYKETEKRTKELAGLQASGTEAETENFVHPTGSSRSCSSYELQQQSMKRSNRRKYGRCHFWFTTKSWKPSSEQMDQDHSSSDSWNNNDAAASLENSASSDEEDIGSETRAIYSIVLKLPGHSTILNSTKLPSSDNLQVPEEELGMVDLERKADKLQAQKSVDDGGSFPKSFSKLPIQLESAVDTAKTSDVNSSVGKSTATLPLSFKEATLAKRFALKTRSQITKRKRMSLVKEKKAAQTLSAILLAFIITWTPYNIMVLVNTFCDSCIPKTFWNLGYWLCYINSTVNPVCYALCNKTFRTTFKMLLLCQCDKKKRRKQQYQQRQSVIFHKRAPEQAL

| IC50 [5] [µM] | IC50 [10] [µM] | SMILES | ED50 [1] [mg/kg] | IC50 [2] [µM] | ED50 [3] [mg/kg] | ED50 [4] [mg/kg] | IC50 [6] [µM] | IC50 [7] [µM] | IC50 [8] [µM] | IC50 [9] [µM] | IC50 [11] [µM] |
| --- | --- | --- | --- | --- | --- | --- | --- | --- | --- | --- | --- |
| 0.0445 | – | c1cc2nsnc2c2c1CCNC2 | 5.1 | 100 | 6.4 | 4.4 | 100 | 100 | 100 | 6.7 | – |
| 0.0045 | 1.8 | CSc1nsnc1C1=CCCN(C)C1 | 6 | – | > 10 | 4 | 1.2 | 1.6 | 2.1 | 0.48 | – |
| 0.0076 | – | CSc1nsnc1C1=CCCNC1 | 7.4 | – | 4.5 | 1.8 | – | – | – | – | – |

Further lines, the molecule ahead of its results:

| SMILES | IC50 [5] [µM] | IC50 [10] [µM] | ED50 [1] [mg/kg] | IC50 [2] [µM] | ED50 [3] [mg/kg] | ED50 [4] [mg/kg] | IC50 [6] [µM] | IC50 [7] [µM] | IC50 [8] [µM] | IC50 [9] [µM] | IC50 [11] [µM] |
| --- | --- | --- | --- | --- | --- | --- | --- | --- | --- | --- | --- |
| CN1CCC2=C(C1)c1nsnc1SC2 | 0.0278 | – | 13 | 20.5 | > 30 | 10.4 | 14.5 | 9.7 | 23 | 2.2 | – |
| C1Cc2sc3nsnc3c2CN1 | 0.0355 | – | 8.8 | – | 15.8 | 4.6 | – | – | – | – | – |
| CSc1nsnc1C1=C(C)CCN(C)C1 | > 0.5 | – | > 30 | > 100 | > 30 | > 30 | > 100 | > 100 | 100 | 100 | – |
| COC(=O)C1=CCCN(C)C1 [ARECOLINE] | – | – | 15 | – | 15 | 16 | – | – | – | – | – |
| O=C1CCCN1CC#CCN1CCCC1 [OXOTREMORINE] | – | – | 0.2 | 9 | 0.2 | 0.038 | 5 | 17 | 8 | 0.4 | 0.005 |
